Measurements published in paper PMC3861893 (Journal of medicinal chemistry, 2012).

Key:
[1] = test system: antigen-specific CD8+ T cells; experiment: In vivo cellular immune response assay; parameters: species or system C57BL/6 (B6) mice; details: for response rate of tetramer positive CD8+ T cells (day 7 = 100%): average, n = 3
Method in brief: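 Mice aged 6-8 weeks immunized i.v. with 200 μL of 100 μg Trp1455/9M peptide, 50 μg anti-CD40 mAb (FGK-45.5) and 50 μg TLR2 agonist (test compound, Pam2CSK4 or Pam3CSK4). Submandibular blood taken on days 7, 21 and 34, red cells lysed with ammonium chloride. Stained 40 min on ice with anti-CD8a, PE Trp1455/9M/H-2Db tetramer and anti-MHC II. Tetramer+ CD8+ cells gated by flow cytometry; n=3.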

[2] = target: TLR2 (Homo sapiens, UniProt O60603); experiment: In cyto europium TRF competition binding assay; details: Ki (summary statement), cell line not specified, summary in discussion
Chain of TLR2 (O60603 21-784): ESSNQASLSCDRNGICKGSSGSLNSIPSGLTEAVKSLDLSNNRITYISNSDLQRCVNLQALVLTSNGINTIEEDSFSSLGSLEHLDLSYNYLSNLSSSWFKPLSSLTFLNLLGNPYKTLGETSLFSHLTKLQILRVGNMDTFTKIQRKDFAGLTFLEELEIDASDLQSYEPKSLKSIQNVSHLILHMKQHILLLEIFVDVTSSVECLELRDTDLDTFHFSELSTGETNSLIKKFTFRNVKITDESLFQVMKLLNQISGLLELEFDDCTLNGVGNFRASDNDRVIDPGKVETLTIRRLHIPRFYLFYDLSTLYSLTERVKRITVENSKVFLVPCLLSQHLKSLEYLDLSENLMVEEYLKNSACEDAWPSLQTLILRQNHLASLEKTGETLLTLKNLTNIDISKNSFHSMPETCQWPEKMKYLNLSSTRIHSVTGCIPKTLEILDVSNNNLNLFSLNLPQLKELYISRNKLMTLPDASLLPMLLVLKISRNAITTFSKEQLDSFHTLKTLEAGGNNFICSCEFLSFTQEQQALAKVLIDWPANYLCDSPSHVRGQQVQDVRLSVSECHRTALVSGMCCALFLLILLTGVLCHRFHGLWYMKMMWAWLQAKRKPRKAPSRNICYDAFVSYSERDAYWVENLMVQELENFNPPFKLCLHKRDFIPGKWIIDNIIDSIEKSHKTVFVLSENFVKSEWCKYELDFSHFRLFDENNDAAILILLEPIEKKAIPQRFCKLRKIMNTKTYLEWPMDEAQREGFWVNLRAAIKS

| Ki [2] | Compound | response rate of tetramer positive CD8+ T cells (day 7 = 100%) ([1]; day 21 post-immunization) | response rate of tetramer positive CD8+ T cells (day 7 = 100%) ([1]; day 34 post-immunization) | signs or symptoms of stress or toxicity in mice ([1]; over the course of the experiment (34 days), 50 μg i.v.) |
| --- | --- | --- | --- | --- |
| – | CCCCCCCCCCCCCCCC(=O)OC[C@H](CSC[C@H](NC(=O)COCC(=O)NCCCOCCOCCOCCCNC(C)=O)C(=O)NCC(=O)N[C@H](CO)C(=O)NCCCOCCOCCOCCCNC(=O)COCC(N)=O)OC(=O)CCCCCCCCCCCCCCC [Compound 10] | 25.7% | 12.7% | No signs or symptoms of stress or toxicity were observed |
| < 100 nM | CCCCCCCCCCCCCCCC(=O)OC[C@H](CSC[C@H](NC(=O)COCC(=O)NCCCOCCOCCOCCCNC(=O)CCSC1CC(=O)N(CCNC(=O)CCCCCN2C(=CC=C3CCCC(C=CC4=[N+](CCCCS(=O)(=O)O)c5ccc(S(=O)(=O)[O-])cc5C4(C)C)=C3Oc3ccc(S(=O)(=O)O)cc3)C(C)(C)c3cc(S(=O)(=O)O)ccc32)C1=O)C(=O)NCC(=O)N[C@H](CO)C(=O)NCCCOCCOCCOCCCNC(=O)COCC(N)=O)OC(=O)CCCCCCCCCCCCCCC (stereo partly shown) [Compound 13, IRDye800CW-Mpr-PEGO-Dhc(Pam2)-Gly-DSer-PEGO-NH2] | – | – | – |
